From ChEMBL document CHEMBL1144027, “Synthesis and antimycobacterial evaluation of newer 1-cyclopropyl-1,4-dihydro-6-fluoro-7-(substituted secondary amino)-8-methoxy-5-(sub)-4-oxoquinoline-3-carboxylic acids” (Bioorg Med Chem, 2008)
Values after ≈ are worked out from the molar mass of the structure shown.

Tested on: Mycobacterium tuberculosis
Assay: Antimycobacterial activity against multidrug resistant Mycobacterium tuberculosis by agar dilution method
Format: functional
Outline: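 Agar dilution MIC on Middlebrook 7H11 agar with OADC, following the NCCLS-recommended approach, run in duplicate. The MDR clinical isolate was resistant to isoniazid, rifampicin, ethambutol and ofloxacin.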

Row | Compound | MIC
1 | COc1c(N2CCN(C)C(c3ccccc3)C2)c(F)c([N+](=O)[O-])c2c(=O)c(C(=O)O)cn(C3CC3)c12 (centres undefined) | 3.14 µM (≈ 1.56 µg/mL)
2 | CCN(CC)C(=O)C1CCCN(c2c(F)cc3c(=O)c(C(=O)O)cn(C4CC4)c3c2OC)C1 (centres undefined) | 3.39 µM (≈ 1.56 µg/mL)
3 | COc1c(N2CCN(Cc3ccc4c(c3)OCO4)CC2)c(F)cc2c(=O)c(C(=O)O)cn(C3CC3)c12 | 1.57 µM (≈ 0.778 µg/mL)
4 | COc1c(N2CCc3ccccc3C2C(=O)NC(C)(C)C)c(F)c([N+](=O)[O-])c2c(=O)c(C(=O)O)cn(C3CC3)c12 (centres undefined) | 2.82 µM (≈ 1.56 µg/mL)
5 | COc1c(N2CCC3(CC2)OCCO3)c(F)cc2c(=O)c(C(=O)O)cn(C3CC3)c12 | 1.86 µM (≈ 0.778 µg/mL)
6 | COc1c(N2CCN(C(c3ccccc3)c3ccc(Cl)cc3)CC2)c(F)c([N+](=O)[O-])c2c(=O)c(C(=O)O)cn(C3CC3)c12 (centres undefined) | 1.28 µM (≈ 0.777 µg/mL)
7 | COc1c(N2CCN(C(=O)C3COc4ccccc4O3)CC2)c(F)cc2c(=O)c(C(=O)O)cn(C3CC3)c12 (centres undefined) | 0.74 µM (≈ 0.387 µg/mL)
8 | COc1ccc(CC2C3=C(CCCC3)CCN2c2c(F)c(N)c3c(=O)c(C(=O)O)cn(C4CC4)c3c2OC)cc1 (centres undefined) | 2.85 µM (≈ 1.56 µg/mL)
9 | COc1c(N2CCn3cc(C(=O)O)nc3C2)c(F)c([N+](=O)[O-])c2c(=O)c(C(=O)O)cn(C3CC3)c12 | 1.6 µM (≈ 0.78 µg/mL)
10 | CCN(CC)C(=O)C1CCCN(c2c(F)c([N+](=O)[O-])c3c(=O)c(C(=O)O)cn(C4CC4)c3c2OC)C1 (centres undefined) | 1.55 µM (≈ 0.782 µg/mL)
11 | COc1ccc(CC2C3=C(CCCC3)CCN2c2c(F)c([N+](=O)[O-])c3c(=O)c(C(=O)O)cn(C4CC4)c3c2OC)cc1 (centres undefined) | 0.33 µM (≈ 0.191 µg/mL)
12 | COc1ccc(CC2C3=C(CCCC3)CCN2c2c(F)cc3c(=O)c(C(=O)O)cn(C4CC4)c3c2OC)cc1 (centres undefined) | 1.46 µM (≈ 0.778 µg/mL)
13 | COc1c(N2CCSCC2)c(F)cc2c(=O)c(C(=O)O)cn(C3CC3)c12 | 2.06 µM (≈ 0.78 µg/mL)
14 | COc1c(N2CC(C)OC(C)C2)c(F)cc2c(=O)c(C(=O)O)cn(C3CC3)c12 (centres undefined) | 3.99 µM (≈ 1.56 µg/mL)
15 | COc1c(N2CCN(C(=O)C3COc4ccccc4O3)CC2)c(F)c([N+](=O)[O-])c2c(=O)c(C(=O)O)cn(C3CC3)c12 (centres undefined) | 2.74 µM (≈ 1.56 µg/mL)
16 | COc1c(N2COCC2(C)C)c(F)c([N+](=O)[O-])c2c(=O)c(C(=O)O)cn(C3CC3)c12 | 0.93 µM (≈ 0.392 µg/mL)
17 | COc1c(N2COCC2(C)C)c(F)cc2c(=O)c(C(=O)O)cn(C3CC3)c12 | 2.07 µM (≈ 0.779 µg/mL)
18 | COc1c(N2CC(C)OC(C)C2)c(F)c([N+](=O)[O-])c2c(=O)c(C(=O)O)cn(C3CC3)c12 (centres undefined) | 1.79 µM (≈ 0.779 µg/mL)
19 | COc1c(N2CCC3(CC2)OCCO3)c(F)c([N+](=O)[O-])c2c(=O)c(C(=O)O)cn(C3CC3)c12 | 0.41 µM (≈ 0.19 µg/mL)
20 | COc1c(N2CCSCC2)c(F)c([N+](=O)[O-])c2c(=O)c(C(=O)O)cn(C3CC3)c12 | 1.84 µM (≈ 0.779 µg/mL)
21 | COc1c(N2CCn3cc(C(=O)O)nc3C2)c(F)cc2c(=O)c(C(=O)O)cn(C3CC3)c12 | 1.76 µM (≈ 0.779 µg/mL)
22 | COc1c(N2CCN(Cc3ccc4c(c3)OCO4)CC2)c(F)c([N+](=O)[O-])c2c(=O)c(C(=O)O)cn(C3CC3)c12 | 0.35 µM (≈ 0.189 µg/mL)
23 | COc1c(N2CCNC(C)C2)c(F)cc2c(=O)c(C(=O)O)cn(C3CC3)c12 (centres undefined) [GATIFLOXACIN] | 8.34 µM (≈ 3.13 µg/mL)
24 | NNC(=O)c1ccncc1 [ISONIAZID] | 45.6 µM (≈ 6.25 µg/mL)
